Here are results for two compounds from ChEMBL document CHEMBL3243962, “Antileukemic activity of derivatives of 1,2-dimethyl-3,4-bis(hydroxymethyl)-5-phenylpyrrole bis(N-methylcarbamate)” (J Med Chem, 1979).

Data set [1] has as its system Mus musculus. Put plainly: Toxicity in mouse P388 cells allografted CD2F1 mouse assessed as body weight loss at 7.5 mg/kg, ip of total 9 doses starting 24 hrs post tumor inoculation measured on day 5 of inoculation relative to control. It counts as organism-based. Also noted: dose 7.5 mg/kg, route intraperitoneal. The conditions noted are these: in vivo. In short, it runs like this: (§1)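 Male CD2F1 mice inoculated ip with 6×10^6 P388 leukemia cells. Compounds given ip as distilled water–Tween 80 suspension, nine daily doses starting 24 h after inoculation; six mice per dose group. Treated-minus-control body-weight change (T − C) and toxicity-day survivors recorded on day 5 (4 days after first dose).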

In data set [2] the test system is Mus musculus. The experiment in a line: Toxicity in mouse P388 cells allografted CD2F1 mouse assessed as mouse survival at 1.88 mg/kg, ip of total 9 doses starting 24 hrs post tumor inoculation measured on day 5 of inoculation relative to control. Type of data set: organism-based. Also noted: dose 1.88 mg/kg, route intraperitoneal. As to conditions: in vivo. In short, it runs like this:
(§2)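 Male CD2F1 mice bearing ip P388 leukemia (6×10^6 cells) were dosed ip with nine daily doses in distilled water–Tween 80 suspension, starting 24 h after inoculation. Survivors per group of 6 were counted on day 5, i.e. 4 days after the first dose. Body-weight change of treated minus control mice was also recorded.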

Data set [3] has as its system Mus musculus. Put plainly: Toxicity in mouse P388 cells allografted CD2F1 mouse assessed as mouse survival at 3.75 mg/kg, ip of total 9 doses starting 24 hrs post tumor inoculation measured on day 5 of inoculation relative to control. Type of data set: organism-based. The conditions noted are these: in vivo. Also noted: dose 3.75 mg/kg, route intraperitoneal. In outline:
as §2

Data set [4] relates to Mus musculus. Put plainly: Toxicity in mouse P388 cells allografted CD2F1 mouse assessed as body weight loss at 15 mg/kg, ip of total 9 doses starting 24 hrs post tumor inoculation measured on day 5 of inoculation relative to control. It counts as organism-based. Also noted: dose 15 mg/kg, route intraperitoneal. The conditions noted are these: in vivo. In short, it runs like this: as §1

Data set [5] has as its system P388. The experiment in a line: Antitumor activity against mouse P388 cells allografted in CD2F1 mouse assessed as increase in mouse survival at 7.5 mg/kg, ip of total 9 doses starting 24 hrs post tumor inoculation measured on day 5 of inoculation relative to control. Type of data set: functional. As to conditions: route intraperitoneal. In outline:
(§3)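 Male CD2F1 mice inoculated ip with 6×10^6 P388 leukemia cells. Dosing was ip as a suspension in distilled water–Tween 80, nine daily doses starting 24 h after inoculation. Activity was read as median survival time of treated vs control mice (% T/C); % T/C ≥ 120 was considered significant. Groups were 6 mice.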

Data set [6] relates to Mus musculus. Put plainly: Toxicity in mouse P388 cells allografted CD2F1 mouse assessed as mouse survival at 30 mg/kg, ip of total 9 doses starting 24 hrs post tumor inoculation measured on day 5 of inoculation relative to control. Also noted: dose 30 mg/kg, route intraperitoneal. It counts as organism-based. The conditions noted are these: in vivo. In short, it runs like this: as §2

Data set [7] concerns P388. Put plainly: Antitumor activity against mouse P388 cells allografted in CD2F1 mouse assessed as increase in mouse survival at 3.75 mg/kg, ip of total 9 doses starting 24 hrs post tumor inoculation measured on day 5 of inoculation relative to control. It counts as functional. As to conditions: route intraperitoneal. In short, it runs like this:
as §3

Data set [8] concerns Mus musculus. Put plainly: Toxicity in mouse P388 cells allografted CD2F1 mouse assessed as body weight loss at 30 mg/kg, ip of total 9 doses starting 24 hrs post tumor inoculation measured on day 5 of inoculation relative to control. Also noted: dose 30 mg/kg, route intraperitoneal. The conditions noted are these: in vivo. It counts as organism-based. In outline:
as §1

The subject of data set [9] is P388. Put plainly: Antitumor activity against mouse P388 cells allografted in CD2F1 mouse assessed as increase in mouse survival at 15 mg/kg, ip of total 9 doses starting 24 hrs post tumor inoculation measured on day 5 of inoculation relative to control. It counts as functional. The conditions noted are these: route intraperitoneal. In short, it runs like this: as §3

For data set [10], the system named is Mus musculus. The experiment in a line: Toxicity in mouse P388 cells allografted CD2F1 mouse assessed as mouse survival at 15 mg/kg, ip of total 9 doses starting 24 hrs post tumor inoculation measured on day 5 of inoculation relative to control. Type of data set: organism-based. Also noted: dose 15 mg/kg, route intraperitoneal. The conditions noted are these: in vivo. In short, it runs like this:
as §2

The subject of data set [11] is Mus musculus. Put plainly: Toxicity in mouse P388 cells allografted CD2F1 mouse assessed as body weight loss at 1.88 mg/kg, ip of total 9 doses starting 24 hrs post tumor inoculation measured on day 5 of inoculation relative to control. It counts as organism-based. As to conditions: in vivo. Also noted: dose 1.88 mg/kg, route intraperitoneal. In short, it runs like this:
as §1

The subject of data set [12] is Mus musculus. Put plainly: Toxicity in mouse P388 cells allografted CD2F1 mouse assessed as body weight loss at 3.75 mg/kg, ip of total 9 doses starting 24 hrs post tumor inoculation measured on day 5 of inoculation relative to control. It counts as organism-based. Also noted: dose 3.75 mg/kg, route intraperitoneal. As to conditions: in vivo. In outline:
as §1

For data set [13], the system named is Mus musculus. Put plainly: Toxicity in mouse P388 cells allografted CD2F1 mouse assessed as mouse survival at 7.5 mg/kg, ip of total 9 doses starting 24 hrs post tumor inoculation measured on day 5 of inoculation relative to control. It counts as organism-based. Also noted: dose 7.5 mg/kg, route intraperitoneal. As to conditions: in vivo. In outline: as §2

In data set [14] the test system is P388. The experiment in a line: Antitumor activity against mouse P388 cells allografted in CD2F1 mouse assessed as increase in mouse survival at 1.88 mg/kg, ip of total 9 doses starting 24 hrs post tumor inoculation measured on day 5 of inoculation relative to control. It counts as functional. The conditions noted are these: route intraperitoneal. In outline:
as §3

The subject of data set [15] is P388. The experiment in a line: Antitumor activity against mouse P388 cells allografted in CD2F1 mouse assessed as increase in mouse survival at 30 mg/kg, ip of total 9 doses starting 24 hrs post tumor inoculation measured on day 5 of inoculation relative to control. It counts as functional. As to conditions: route intraperitoneal. In short, it runs like this: as §3

Data set [16] concerns P388. The experiment in a line: Antitumor activity against mouse P388 cells allografted in CD2F1 mouse assessed as increase in mouse survival at 100 mg/kg, ip of total 9 doses starting 24 hrs post tumor inoculation measured on day 5 of inoculation relative to control. It counts as functional. As to conditions: route intraperitoneal. In short, it runs like this:
as §3

Data set [17] deals with Mus musculus. The experiment in a line: Toxicity in mouse P388 cells allografted CD2F1 mouse assessed as body weight loss at 100 mg/kg, ip of total 9 doses starting 24 hrs post tumor inoculation measured on day 5 of inoculation relative to control. It counts as organism-based. Also noted: dose 100 mg/kg, route intraperitoneal. The conditions noted are these: in vivo. In short, it runs like this:
as §1

Data set [18] deals with Mus musculus. The experiment in a line: Toxicity in mouse P388 cells allografted CD2F1 mouse assessed as body weight loss at 50 mg/kg, ip of total 9 doses starting 24 hrs post tumor inoculation measured on day 5 of inoculation relative to control. Type of data set: organism-based. Also noted: dose 50 mg/kg, route intraperitoneal. As to conditions: in vivo. In outline:
as §1

Data set [19] deals with Mus musculus. The experiment in a line: Toxicity in mouse P388 cells allografted CD2F1 mouse assessed as mouse survival at 100 mg/kg, ip of total 9 doses starting 24 hrs post tumor inoculation measured on day 5 of inoculation relative to control. Type of data set: organism-based. As to conditions: in vivo. Also noted: dose 100 mg/kg, route intraperitoneal. In outline: as §2

For data set [20], the system named is Mus musculus. The experiment in a line: Toxicity in mouse P388 cells allografted CD2F1 mouse assessed as body weight loss at 25 mg/kg, ip of total 9 doses starting 24 hrs post tumor inoculation measured on day 5 of inoculation relative to control. It counts as organism-based. The conditions noted are these: in vivo. Also noted: dose 25 mg/kg, route intraperitoneal. In outline: as §1

Data set [21] has as its system Mus musculus. Put plainly: Toxicity in mouse P388 cells allografted CD2F1 mouse assessed as body weight loss at 200 mg/kg, ip of total 9 doses starting 24 hrs post tumor inoculation measured on day 5 of inoculation relative to control. It counts as organism-based. Also noted: dose 200 mg/kg, route intraperitoneal. The conditions noted are these: in vivo. In outline: as §1

The subject of data set [22] is Mus musculus. Put plainly: Toxicity in mouse P388 cells allografted CD2F1 mouse assessed as mouse survival at 25 mg/kg, ip of total 9 doses starting 24 hrs post tumor inoculation measured on day 5 of inoculation relative to control. Also noted: dose 25 mg/kg, route intraperitoneal. As to conditions: in vivo. It counts as organism-based. In outline: as §2
Data set [23] relates to P388. The experiment in a line: Antitumor activity against mouse P388 cells allografted in CD2F1 mouse assessed as increase in mouse survival at 200 mg/kg, ip of total 9 doses starting 24 hrs post tumor inoculation measured on day 5 of inoculation relative to control. Type of data set: functional. The conditions noted are these: route intraperitoneal. In short, it runs like this:
as §3

Data set [24] deals with P388. The experiment in a line: Antitumor activity against mouse P388 cells allografted in CD2F1 mouse assessed as increase in mouse survival at 50 mg/kg, ip of total 9 doses starting 24 hrs post tumor inoculation measured on day 5 of inoculation relative to control. It counts as functional. As to conditions: route intraperitoneal. In short, it runs like this: as §3
Data set [25] relates to Mus musculus. The experiment in a line: Toxicity in mouse P388 cells allografted CD2F1 mouse assessed as mouse survival at 50 mg/kg, ip of total 9 doses starting 24 hrs post tumor inoculation measured on day 5 of inoculation relative to control. It counts as organism-based. Also noted: dose 50 mg/kg, route intraperitoneal. The conditions noted are these: in vivo. In outline: as §2

Data set [26] has as its system Mus musculus. The experiment in a line: Toxicity in mouse P388 cells allografted CD2F1 mouse assessed as body weight loss at 12.5 mg/kg, ip of total 9 doses starting 24 hrs post tumor inoculation measured on day 5 of inoculation relative to control. It counts as organism-based. Also noted: dose 12.5 mg/kg, route intraperitoneal. The conditions noted are these: in vivo. In short, it runs like this: as §1

Data set [27] concerns P388. The experiment in a line: Antitumor activity against mouse P388 cells allografted in CD2F1 mouse assessed as increase in mouse survival at 25 mg/kg, ip of total 9 doses starting 24 hrs post tumor inoculation measured on day 5 of inoculation relative to control. Type of data set: functional. As to conditions: route intraperitoneal. In short, it runs like this:
as §3

Data set [28] has as its system Mus musculus. Put plainly: Toxicity in mouse P388 cells allografted CD2F1 mouse assessed as mouse survival at 12.5 mg/kg, ip of total 9 doses starting 24 hrs post tumor inoculation measured on day 5 of inoculation relative to control. It counts as organism-based. Also noted: dose 12.5 mg/kg, route intraperitoneal. As to conditions: in vivo. In short, it runs like this: as §2

Data set [29] deals with Mus musculus. Put plainly: Toxicity in mouse P388 cells allografted CD2F1 mouse assessed as mouse survival at 200 mg/kg, ip of total 9 doses starting 24 hrs post tumor inoculation measured on day 5 of inoculation relative to control. It counts as organism-based. Also noted: dose 200 mg/kg, route intraperitoneal. As to conditions: in vivo. In outline:
as §2

The test system of data set [30] is P388. Put plainly: Antitumor activity against mouse P388 cells allografted in CD2F1 mouse assessed as increase in mouse survival at 12.5 mg/kg, ip of total 9 doses starting 24 hrs post tumor inoculation measured on day 5 of inoculation relative to control. It counts as functional. As to conditions: route intraperitoneal. In short, it runs like this:
as §3

In general, T/C refers to the ratio of treated to control. Consider `CNC(=O)OCc1c(COC(=O)NC)c(-c2ccc(-c3ccccc3)cc2)n(C)c1C`, for which the Activity in data set [1] was 2.2 g; in data set [2], “Non-toxic”; in [3] it was “Non-toxic”; in data set [4], 3.1 g; in data set [6], “Non-toxic”; in data set [8], 3.6 g. For the same compound, the Activity entry in [10] is on record as “Non-toxic”; in [11] it was 0.6 g; in data set [12], 1.3 g; in data set [13] it was “Non-toxic”. Moreover, the T/C was determined as 144% in [5]; 144% in data set [7]; 153% in [9]; 135% in data set [14]; 144% in data set [15].

On to `CNC(=O)OCc1c(COC(=O)NC)c(-c2ccc(S(C)(=O)=O)cc2)n(C)c1C`, for which the T/C was 180% in [16]; 198% in [23]; 162% in data set [24]; 144% in data set [27]; 136% in data set [30]. The Activity in data set [17] is 2.1 g; in data set [18], 1.1 g; in [19] it was “Non-toxic”; in data set [20], 0.8 g; in data set [21], 3.7 g; in data set [22], “Non-toxic”. Moreover, the Activity result was “Non-toxic” in data set [25], 0.4 g in [26], “Non-toxic” in data set [28] and “Non-toxic” in [29].
